DNA FID counter – displaces DNA intercalator in HCV helicase counter-screen. inhibition, % at 7.9 µM. 290,000 tested, 0.17% active. DNA fluorescent intercalator displacement, fluorescence; in the data active = inhibition above about 37%;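 also: 0% = vehicle and 100% = reference compound; higher means more ethidium bromide displaced from hairpin DNA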
NR3A LBD binder – modulates the human NR3A ligand-binding domain; NR3A LBD differential scanning fluorimetry, Tm shift; 0% = protein alone, 100% = glycine-bound protein; Tm shift relative to glycine control, % at 25 µM; 340,000 tested, 2.5% active;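 active = melting temperature shift of at least 10% of the positive control shift, at one fixed dose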
ZTA counter – blocks Epstein-Barr virus ZTA, an EBNA-1 counter-screen; inhibition, % at 11 µM; 320,000 tested, 0.15% active; ZTA-DNA binding, fluorescence polarization; AID 2234; P03206; in the data active = inhibition above about 33%
Target sequence (P03206 whole entry, looked up): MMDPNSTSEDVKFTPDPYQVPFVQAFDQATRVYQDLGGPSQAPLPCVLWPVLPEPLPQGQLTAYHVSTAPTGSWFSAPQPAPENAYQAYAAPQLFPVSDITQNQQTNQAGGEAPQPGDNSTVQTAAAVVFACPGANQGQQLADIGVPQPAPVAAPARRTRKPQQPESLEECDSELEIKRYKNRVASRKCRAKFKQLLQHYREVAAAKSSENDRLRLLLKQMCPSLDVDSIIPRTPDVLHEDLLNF
FGF22 binding – shifts melting point of recombinant human FGF22. Q9HCT0. recombinant FGF22 thermal shift, SYPRO orange fluorescence; percent of sucrose octasulfate shift, DMSO zero. activity (Tm shift, normalised), % at 9.99 µM. 340,000 tested, 1.5% active. AID 651658;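 active = mean Tm shift, scaled 0 neutral to 100 positive control, at about 1.3% or above, every replicate too, limit read from the data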
Target sequence (Q9HCT0 whole entry, looked up): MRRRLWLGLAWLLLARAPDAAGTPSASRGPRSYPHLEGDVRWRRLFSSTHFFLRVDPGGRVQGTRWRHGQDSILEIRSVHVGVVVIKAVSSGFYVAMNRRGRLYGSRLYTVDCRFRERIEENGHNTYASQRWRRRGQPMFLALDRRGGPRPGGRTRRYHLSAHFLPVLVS
EBNA-1 inh – blocks EBNA-1 binding to DNA; inhibition, % at 14.8 µM; 300,000 tested, 0.34% active; EBNA-1 DNA binding, fluorescence polarization; in the data active = inhibition above about 28%
NS3 helicase inh – HCV NS3 helicase inhibition. inhibition, % at 10.9 µM. NS3 helicase DNA unwinding, Cy5 molecular beacon fluorescence. 290,000 tested, 0.56% active;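 active = inhibition above the mean of all tested compounds plus 3 SD, set per campaign, cut at about 35% in these data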;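 also: 0% = DMSO wells and 100% = thioflavine S control wells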
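Material: hepatitis C virus NS3 helicase domain fragment enzyme; measured by: Cy5 fluorescence, 0 and 60 min reads; control set: DMSO and thioflavine S; incubation: 60 min unwinding reaction at 25 °C after ATP addition; read-out basis: % inhibition from 60/0 min fluorescence ratio, DMSO 0%, thioflavine S 100%; repeats: singlicate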
* hit, by the source's call; nt = no result shown. Only some compounds are listed: those with a hit (about 3.6% of all), similar ones and a draw of the others.

SMILES	DNA FID counter	NR3A LBD binder	ZTA counter	FGF22 binding	EBNA-1 inh	NS3 helicase inh
COc1cc(-c2cc(=O)c3c(O)cc(O)cc3o2)ccc1O	-3	-1	-3	nt	-8	16
Cc1cc(N2CCN(C)CC2)nc2ccc(NC(=S)NCCN3CCc4ccccc4C3)cc12	38*	0	-3	0	-10	-32
O=C(C[C@H]1C=C[C@@H](NC(=O)c2ccncc2)[C@H](CO)O1)Nc1ccc(-c2ccccc2)cc1	nt	nt	nt	0	nt	nt
CCN(CC(=O)Nc1c(F)cccc1F)C(=O)CCc1ccc(OC)cc1	-6	-2	-1	44*	6	3
N/C(=N\OC(=O)c1cc(-c2ccccc2)nc2ccccc12)c1ccccn1	2	-4	3	43*	4	5
CC(C)C#Cc1ccc2c(c1)O[C@@H](CN(C)C(=O)c1ccccn1)[C@@H](C)CN([C@@H](C)CO)S2(=O)=O	nt	nt	nt	0	nt	nt
CCCCCC(=O)N/N=C/c1cc(Br)c(O)c(OC)c1	-17	3	15	0	8	3
CC(=O)Nc1ccc(-c2cn3cc(C)ccc3n2)cc1	-5	20*	-2	nt	1	0
O=c1cc(-c2ccccc2)c2ccc(O)cc2o1	nt	11*	4	0	-3	nt
CCn1c(=O)n(CC(=O)NC2CCCC(C)C2C)c(=O)c2ccccc21 (configuration not stated)	-2	11*	10	nt	-6	9
C[C@H](CO)N1C[C@H](C)[C@H](CN(C)S(=O)(=O)c2ccccc2)OCCCC[C@H](C)Oc2ccc(NC(=O)Nc3ccccc3)cc2C1=O	nt	nt	nt	0	nt	nt
COc1ccc(Nc2nc(N)nc(CSc3nnc(N)s3)n2)cc1	-3	9	-10	nt	1	3
CCOC(=O)Cc1cnc(NC(=O)CSc2nc(C)cc(C)n2)s1	-23	-1	-9	44*	-2	-1
O=C(C1CCCCC1)N1CC2(C1)[C@@H](c1ccccc1)[C@@H](CO)N2Cc1ccc(Cl)cc1	nt	nt	nt	0	nt	nt
CN1C(=O)c2cc(NS(C)(=O)=O)ccc2OC[C@@H]2O[C@H](CC(=O)NC3CCCCC3)CC[C@H]21	nt	nt	nt	0	nt	nt
CC(C)=NN/C(N)=N/C(=S)Nc1ccc(C)cc1	-1	13*	-3	nt	-4	6
COc1cc(/C=C/c2ccc3c(Br)cc(Br)c(O)c3n2)ccc1O	-7	16*	22	0	1	24
O=C(Nc1ccccc1)OCCOc1cccc(Br)c1	-8	4	-9	0	4	-3
COc1ccc(C(=O)Nc2cccc(NC(C)=O)c2)cc1	nt	nt	nt	0	nt	nt
O=C(CSc1nccc(-c2cccs2)n1)Nc1ccc(Cl)cc1	-10	26*	-8	0	-3	3
O=C(NC(=S)NNC(=O)c1ccccc1F)c1cccnc1	-2	1	-7	0	0	2
C[C@@H]1CCCCO[C@H](CN(C)CC2CC2)[C@H](C)CN([C@@H](C)CO)C(=O)c2cc(NS(=O)(=O)c3ccccc3)ccc2O1	nt	nt	nt	0	nt	nt
Cc1noc(N)c1C1(O)C(=O)N(C(C)C)c2ccccc21 (configuration not stated)	-5	0	-9	43*	-11	-1
COc1ccc2c3c(n(C)c2c1)[C@H](CO)N(C)CC31CN(C(=O)c2ccccc2F)C1	nt	nt	nt	0	nt	nt
CSc1ccccc1C(=O)C1CCCN(C(=O)c2csnn2)C1 (configuration not stated)	-4	-1	1	43*	-4	-3
SMILES	DNA FID counter	NR3A LBD binder	ZTA counter	FGF22 binding	EBNA-1 inh	NS3 helicase inh
COC(=O)c1ccc(NC(=O)Nc2ccc(F)c(Cl)c2)cc1	5	41*	-7	nt	-4	-18
CCCNC(=O)[C@H]1[C@H](CO)[C@H]2Cn3c(ccc(-c4ccncc4)c3=O)[C@@H]1N2Cc1ccccc1F	nt	nt	nt	0	nt	nt
Cc1ccc(/C=N/NC(=O)c2nnn(-c3nonc3N)c2C(C)C)o1	-21	-3	12	0	1	3
COc1ccc(Nc2ccc([N+](=O)[O-])cn2)cc1	-1	1	-32	0	-16	2
Cc1ccc(NS(=O)(=O)c2ccc3[nH]c(=O)c(=O)[nH]c3c2)cc1Cl	-4	-3	5	41	-1	-17
COC(=O)c1ccc(COC(=O)c2ccc(CO)cc2)o1	-5	0	4	44*	-3	-15
CCN(CC)CCC(=O)Nc1cccc2c1C(=O)c1ccccc1C2=O	69*	-1	4	0	5	-7
O=C(c1ccccc1F)N1CCOCC1	2	-1	-12	0	-4	-1
CC1=NOC(=O)/C1=C\c1ccc(-c2ccc(Cl)cc2Cl)o1	3	0	nt	nt	nt	37*
COc1ccc(Cl)cc1Nc1nc(N)c2ccccc2n1	37*	16*	4	nt	7	-21
O=C(Nc1ccccc1)Nc1ccc(Cl)c([N+](=O)[O-])c1	17	23*	-3	0	8	8
Cc1nn(C)c(Oc2cccc(C(F)(F)F)c2)c1C=O	-2	4	8	43*	-1	3
COc1ccc(OCc2n(CC(=O)OC3CC(C)CCC3C(C)C)c3ccccc3[n+]2C)cc1 (configuration not stated)	40*	-5	-11	0	8	-76
CN(C)S(=O)(=O)c1cccc(NC(=S)N/N=C/c2cccc(O)c2)c1	-5	-1	-6	0	3	7
Cc1nnc(SCC(=O)Nc2sc3c(c2C(=O)c2ccccc2)CCCC3)s1	-23	10*	-5	nt	8	13
CCCN1[C@H](C(=O)OC)[C@@H](CO)[C@@H]2Cn3c(ccc(-c4ccccc4OC)c3=O)[C@@H]21	nt	nt	nt	0	nt	nt
CCCCN(C)C(=S)Nc1ccc2nc(N3CCN(CC)CC3)cc(C)c2c1	16	0	10	0	5	-17
COc1cc(C(O)c2nc3ccccc3n2C(C)C)cc(OC)c1OC (configuration not stated)	53*	-1	-10	-1	-4	-2
Cc1ccc2nc(-c3ccc(SCC(=O)N4CCc5ccccc54)nc3)[nH]c2c1	-2	23*	18	0	7	-13
OCCN(Cc1ccccc1)Cc1ncccc1O	nt	-2	nt	43*	nt	nt
O=[N+]([O-])c1ccccc1C=NNc1ccccc1	nt	-24	nt	0	nt	nt
COc1ccc(C2CC(c3ccc(Br)cc3)=NN2C(=S)Nc2ccccc2)cc1 (configuration not stated)	-4	11*	9	0	-8	4
CCOc1ccc(Br)cc1S(=O)(=O)Nc1ccc(C(=O)Nc2ccccc2OC)cc1	-13	16*	0	0	-9	-15

From PubChem BioAssay
